ChEMBL document CHEMBL1921785, “Exploration of in vitro time point quantitative evaluation of newly synthesized benzimidazole and benzothiazole derivatives as potential antibacterial agents” (2011)

Experiments:
Assay type in all cases: functional
Shigella dysenteriae [1] = assay: Antibacterial activity against Shigella dysenteriae assessed as zone of growth inhibition at 0.2 mg/ml after 18 to 24 hrs by Kirby-Bauer agar diffusion method; details: read-out: DIZ
Staphylococcus aureus [2] = assay: Bactericidal activity against Staphylococcus aureus MTCC 3160 assessed as time required to complete extermination of bacteria at 0.2 mg/mL by time-kill assay
Procedure, shortened: (§1)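 Time-kill by pour plate. Overnight 37 °C cultures in Mueller-Hinton broth were dosed at about 0.2 mg/mL and incubated at 37 °C for up to 72 h, with broth replenished every 24 h. Samples were taken over time, serially diluted, and pour-plated on MHA at 37 °C for 18–24 h. Colonies were counted as CFU/ml against untreated culture controls.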

Staphylococcus aureus [3] = assay: Antibacterial activity against Staphylococcus aureus MTCC 3160 assessed as zone of growth inhibition at 0.2 mg/ml after 18 to 24 hrs by Kirby-Bauer agar diffusion method; details: read-out: DIZ
Procedure, shortened: (§2)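 Kirby-Bauer disc diffusion on Mueller-Hinton agar, following CLSI 2007 guidelines, with ciprofloxacin as reference drug. Read-out is the diameter of the zone of growth inhibition in mm.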

Bacillus cereus [4] = assay: Antibacterial activity against Bacillus cereus MTCC 430 assessed as zone of growth inhibition at 0.2 mg/ml after 18 to 24 hrs by Kirby-Bauer agar diffusion method; details: read-out: DIZ; procedure, shortened: as §2
Bacillus cereus [5] = assay: Bactericidal activity against Bacillus cereus MTCC 430 assessed as log reduction in bacterial count at 0.2 mg/mL up to 48 hrs by time-kill assay; procedure, shortened: as §1
Vibrio cholerae [6] = assay: Antibacterial activity against Vibrio cholerae MTCC 3904 assessed as zone of growth inhibition at 0.2 mg/ml after 18 to 24 hrs by Kirby-Bauer agar diffusion method; details: read-out: DIZ
Escherichia coli [7] = assay: Antibacterial activity against Escherichia coli MTCC 1610 assessed as zone of growth inhibition at 0.2 mg/ml after 18 to 24 hrs by Kirby-Bauer agar diffusion method; details: read-out: DIZ; procedure, shortened: as §2
Vibrio cholerae [8] = assay: Bactericidal activity against Vibrio cholerae MTCC 3904 assessed as time required to complete extermination of bacteria at 0.2 mg/mL by time-kill assay
Bacillus cereus [9] = assay: Bactericidal activity against Bacillus cereus MTCC 430 assessed as time required to complete extermination of bacteria at 0.2 mg/mL by time-kill assay; procedure, shortened: as §1
Escherichia coli [10] = assay: Bactericidal activity against Escherichia coli MTCC 1610 assessed as time required to complete extermination of bacteria at 0.2 mg/mL by time-kill assay; procedure, shortened: as §1
Shigella dysenteriae [11] = assay: Bactericidal activity against Shigella dysenteriae assessed as time required to complete extermination of bacteria at 0.2 mg/mL by time-kill assay
Bacillus cereus [12] = assay: Bactericidal activity against Bacillus cereus MTCC 430 assessed as time required to complete extermination of bacteria by time-kill assay; procedure, shortened: as §1
Vibrio cholerae [13] = assay: Antibacterial activity against Vibrio cholerae MTCC 3904 assessed as zone of growth inhibition after 18 to 24 hrs by Kirby-Bauer agar diffusion method
Shigella dysenteriae [14] = assay: Bactericidal activity against Shigella dysenteriae assessed as time required to complete extermination of bacteria by time-kill assay
Bacillus cereus [15] = assay: Antibacterial activity against Bacillus cereus MTCC 430 assessed as zone of growth inhibition after 18 to 24 hrs by Kirby-Bauer agar diffusion method; procedure, shortened: as §2
Shigella dysenteriae [16] = assay: Antibacterial activity against Shigella dysenteriae assessed as zone of growth inhibition at after 18 to 24 hrs by Kirby-Bauer agar diffusion method
Staphylococcus aureus [17] = assay: Bactericidal activity against Staphylococcus aureus MTCC 3160 assessed as time required to complete extermination of bacteria by time-kill assay; procedure, shortened: as §1
Vibrio cholerae [18] = assay: Bactericidal activity against Vibrio cholerae MTCC 3904 assessed as time required to complete extermination of bacteria by time-kill assay

SMILES: CC(C)c1ccc(-c2nc3ccccc3s2)cc1
- zone of inhibition at 200 µg/mL (Shigella dysenteriae [1]): 15 mm
- Time (Staphylococcus aureus [2]): <48 h
- zone of inhibition at 200 µg/mL (Staphylococcus aureus [3]): 13 mm
- zone of inhibition at 200 µg/mL (Bacillus cereus [4]): 20 mm
- log reduction in bacterial count (Bacillus cereus [5]): 3

SMILES: c1coc(Cn2c(-c3ccco3)nc3ccccc32)c1
- zone of inhibition at 200 µg/mL (Shigella dysenteriae [1]): 12 mm
- zone of inhibition at 200 µg/mL (Vibrio cholerae [6]): 13 mm
- Time (Staphylococcus aureus [2]): <48 h
- zone of inhibition at 200 µg/mL (Staphylococcus aureus [3]): 10 mm

SMILES: CCOc1cc(Cn2c(-c3ccc(O)c(OCC)c3)nc3ccccc32)ccc1O
- zone of inhibition at 200 µg/mL (Escherichia coli [7]): 14 mm
- Time (Staphylococcus aureus [2]): <24 h
- zone of inhibition at 200 µg/mL (Staphylococcus aureus [3]): 23 mm

SMILES: Oc1ccc(Cn2c(-c3ccc(O)cc3)nc3ccccc32)cc1
- zone of inhibition at 200 µg/mL (Shigella dysenteriae [1]): 11 mm

SMILES: COc1cc(-c2nc3ccccc3s2)cc(OC)c1OC
- zone of inhibition at 200 µg/mL (Shigella dysenteriae [1]): 23 mm

SMILES: CCOc1ccc(-c2nc3ccccc3s2)cc1
- zone of inhibition at 200 µg/mL (Escherichia coli [7]): 12 mm
- zone of inhibition at 200 µg/mL (Shigella dysenteriae [1]): 16 mm
- zone of inhibition at 200 µg/mL (Vibrio cholerae [6]): 15 mm
- Time (Staphylococcus aureus [2]): <48 h
- zone of inhibition at 200 µg/mL (Staphylococcus aureus [3]): 16 mm
- zone of inhibition at 200 µg/mL (Bacillus cereus [4]): 22 mm
- log reduction in bacterial count (Bacillus cereus [5]): 3

SMILES: c1ccc(Cn2c(-c3ccccc3)nc3ccccc32)cc1
- zone of inhibition at 200 µg/mL (Escherichia coli [7]): 19 mm
- zone of inhibition at 200 µg/mL (Shigella dysenteriae [1]): 23 mm
- zone of inhibition at 200 µg/mL (Vibrio cholerae [6]): 33 mm
- zone of inhibition at 200 µg/mL (Staphylococcus aureus [3]): 10 mm
- zone of inhibition at 200 µg/mL (Bacillus cereus [4]): 22 mm
- Time (Vibrio cholerae [8]): <24 h
- log reduction in bacterial count (Bacillus cereus [5]): 3

SMILES: Cc1ccc(Cn2c(-c3ccc(C)cc3)nc3ccccc32)cc1
- zone of inhibition at 200 µg/mL (Shigella dysenteriae [1]): 13 mm
- zone of inhibition at 200 µg/mL (Vibrio cholerae [6]): 18 mm
- zone of inhibition at 200 µg/mL (Staphylococcus aureus [3]): 12 mm

SMILES: CN(C)c1ccc(Cn2c(-c3ccc(N(C)C)cc3)nc3ccccc32)cc1
- zone of inhibition at 200 µg/mL (Shigella dysenteriae [1]): 16 mm
- zone of inhibition at 200 µg/mL (Vibrio cholerae [6]): 17 mm
- zone of inhibition at 200 µg/mL (Staphylococcus aureus [3]): 11 mm

SMILES: CC(C)(C)c1ccc(Cn2c(-c3ccc(C(C)(C)C)cc3)nc3ccccc32)cc1
- zone of inhibition at 200 µg/mL (Escherichia coli [7]): 17 mm
- zone of inhibition at 200 µg/mL (Shigella dysenteriae [1]): 13 mm
- zone of inhibition at 200 µg/mL (Vibrio cholerae [6]): 21 mm
- zone of inhibition at 200 µg/mL (Bacillus cereus [4]): 12 mm

SMILES: Oc1ccc(Br)cc1Cn1c(-c2cc(Br)ccc2O)nc2ccccc21
- zone of inhibition at 200 µg/mL (Escherichia coli [7]): 17 mm
- Time (Bacillus cereus [9]): <24 h
- zone of inhibition at 200 µg/mL (Bacillus cereus [4]): 33 mm

SMILES: Fc1ccc(Cn2c(-c3ccc(F)cc3)nc3ccccc32)cc1
- zone of inhibition at 200 µg/mL (Staphylococcus aureus [3]): 10 mm
- zone of inhibition at 200 µg/mL (Bacillus cereus [4]): 18 mm

SMILES: FC(F)(F)Oc1ccc(Cn2c(-c3ccc(OC(F)(F)F)cc3)nc3ccccc32)cc1
- zone of inhibition at 200 µg/mL (Shigella dysenteriae [1]): 11 mm
- zone of inhibition at 200 µg/mL (Vibrio cholerae [6]): 23 mm
- Time (Staphylococcus aureus [2]): <48 h
- zone of inhibition at 200 µg/mL (Staphylococcus aureus [3]): 10 mm
- Time (Vibrio cholerae [8]): <24 h

SMILES: Clc1ccc(Cn2c(-c3ccc(Cl)c(Cl)c3)nc3ccccc32)cc1Cl
- zone of inhibition at 200 µg/mL (Shigella dysenteriae [1]): 11 mm

SMILES: C(=C/c1nc2ccccc2n1C/C=C/c1ccccc1)/c1ccccc1
- zone of inhibition at 200 µg/mL (Vibrio cholerae [6]): 11 mm
- zone of inhibition at 200 µg/mL (Bacillus cereus [4]): 14 mm

SMILES: CCCCCCCn1c(CCCCCC)nc2ccccc21
- zone of inhibition at 200 µg/mL (Shigella dysenteriae [1]): 21 mm
- zone of inhibition at 200 µg/mL (Vibrio cholerae [6]): 16 mm
- zone of inhibition at 200 µg/mL (Staphylococcus aureus [3]): 12 mm
- zone of inhibition at 200 µg/mL (Bacillus cereus [4]): 15 mm

SMILES: O=[N+]([O-])c1cccc(Cn2c(-c3cccc([N+](=O)[O-])c3)nc3ccccc32)c1
- zone of inhibition at 200 µg/mL (Vibrio cholerae [6]): 13 mm
- zone of inhibition at 200 µg/mL (Staphylococcus aureus [3]): 10 mm

SMILES: FC(F)(F)c1ccc(Cn2c(-c3ccc(C(F)(F)F)cc3)nc3ccccc32)cc1
- zone of inhibition at 200 µg/mL (Escherichia coli [7]): 22 mm
- zone of inhibition at 200 µg/mL (Shigella dysenteriae [1]): 19 mm
- zone of inhibition at 200 µg/mL (Vibrio cholerae [6]): 13 mm
- Time (Escherichia coli [10]): <48 h
- zone of inhibition at 200 µg/mL (Staphylococcus aureus [3]): 22 mm

SMILES: Brc1ccc(Cn2c(-c3ccc(Br)cc3)nc3ccccc32)cc1
- zone of inhibition at 200 µg/mL (Shigella dysenteriae [1]): 13 mm
- zone of inhibition at 200 µg/mL (Vibrio cholerae [6]): 16 mm
- zone of inhibition at 200 µg/mL (Bacillus cereus [4]): 15 mm

SMILES: CCc1ccccc1-c1nc2ccccc2s1
- zone of inhibition at 200 µg/mL (Escherichia coli [7]): 11 mm
- zone of inhibition at 200 µg/mL (Shigella dysenteriae [1]): 35 mm
- zone of inhibition at 200 µg/mL (Vibrio cholerae [6]): 16 mm
- Time (Shigella dysenteriae [11]): 72 h
- zone of inhibition at 200 µg/mL (Staphylococcus aureus [3]): 13 mm
- zone of inhibition at 200 µg/mL (Bacillus cereus [4]): 21 mm
- log reduction in bacterial count (Bacillus cereus [5]): 3

SMILES: CCOc1ccc(-c2nc3ccccc3s2)cc1OC
- zone of inhibition at 200 µg/mL (Shigella dysenteriae [1]): 15 mm
- zone of inhibition at 200 µg/mL (Vibrio cholerae [6]): 16 mm
- zone of inhibition at 200 µg/mL (Staphylococcus aureus [3]): 12 mm

SMILES: COc1ccc(Br)cc1-c1nc2ccccc2s1
- zone of inhibition at 200 µg/mL (Vibrio cholerae [6]): 17 mm
- zone of inhibition at 200 µg/mL (Staphylococcus aureus [3]): 12 mm
- zone of inhibition at 200 µg/mL (Bacillus cereus [4]): 21 mm

SMILES: O=[N+]([O-])c1ccc(-c2nc3ccccc3s2)cc1
- zone of inhibition at 200 µg/mL (Shigella dysenteriae [1]): 13 mm
- zone of inhibition at 200 µg/mL (Bacillus cereus [4]): 14 mm

SMILES: Oc1ccc(-c2nc3ccccc3s2)cc1
- zone of inhibition at 200 µg/mL (Vibrio cholerae [6]): 18 mm
- Time (Bacillus cereus [9]): <24 h
- zone of inhibition at 200 µg/mL (Bacillus cereus [4]): 19 mm

SMILES: O=C(O)c1cn(C2CC2)c2cc(N3CCNCC3)c(F)cc2c1=O [CIPROFLOXACIN]
- Time (Bacillus cereus [12]): 48 h
- diameter of the inhibition zone (DIZ) (Vibrio cholerae [13]): 24 mm
- Time (Shigella dysenteriae [14]): <72 h
- diameter of the inhibition zone (DIZ) (Bacillus cereus [15]): 14 mm
- diameter of the inhibition zone (DIZ) (Shigella dysenteriae [16]): 14 mm
- Time (Staphylococcus aureus [17]): 48 h
- Time (Vibrio cholerae [18]): 48 h
